Legend:
A2780 [1] = test: Inhibition of cell growth of human A2780 cells at 25 uM measured after 72 hrs by MTT assay relative to control; conditions: A2780, 72 h
A-431 = test: Inhibition of cell growth of human A-431 cells at 25 uM measured after 72 hrs by MTT assay relative to control; conditions: A-431, 72 h
[2] = Inhibition of cell growth of human SJG2 cells at 25 uM measured after 72 hrs by MTT assay relative to control; conditions: SJ-G2, 72 h
HT-29 [3] = test: Inhibition of cell growth of human HT-29 cells at 25 uM measured after 72 hrs by MTT assay relative to control; conditions: HT-29, 72 h
MIA PaCa-2 [4] = test: Inhibition of cell growth of human MIA PaCa-2 cells at 25 uM measured after 72 hrs by CCK8 assay relative to control; type: functional
Outline: (§1)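 Single 25 μM exposure, read by CCK-8, n = 3, relative to control. Seeding was 3×10^3/well for MiaPaCa2, 7×10^3/well for BxPC3 (in RPMI-1640/10% FBS) and 1×10^4/well for HPDE (in KSFM with rEGF/BPE). After 24 h attachment, cells were exposed for 72 h. CCK-8 was then incubated for 1 h, and A450 minus A650 was compared with 0.5% DMSO.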

MCF7 [5] = test: Inhibition of cell growth of human MCF7 cells at 25 uM measured after 72 hrs by MTT assay relative to control; conditions: MCF7, 72 h
U-87 MG = test: Inhibition of cell growth of human U87 cells at 25 uM measured after 72 hrs by MTT assay relative to control
BE(2)-C [6] = test: Inhibition of cell growth of human BE2C cells at 25 uM measured after 72 hrs by MTT assay relative to control
DU-145 = test: Inhibition of cell growth of human DU-145 cells at 25 uM measured after 72 hrs by MTT assay relative to control; conditions: DU-145, 72 h
NCI-H460 = test: Inhibition of cell growth of human NCI-H460 cells at 25 uM measured after 72 hrs by MTT assay relative to control; conditions: NCI-H460, 72 h
[7] = Inhibition of cell growth of human MCF-10A cells at 25 uM measured after 72 hrs by MTT assay relative to control
BXPC-3 [8] = test: Inhibition of cell growth of human BXPC-3 cells at 25 uM measured after 72 hrs by MTT assay relative to control; type: functional
Outline: (§2)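 MTT read-out. Cancer lines were grown in DMEM with 10% FBS, glutamine and antibiotics. MCF10A was grown in DMEM:F12 with 5% horse serum, EGF, hydrocortisone, cholera toxin and insulin. Cells were plated in duplicate at 2500–4000/well, and drug was added 24 h later. After 72 h, absorbance was read at 540 nm. Single-point lines used 25 μM. GI50 is 50% growth inhibition versus untreated control. n = 3.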

Capan-2 = test: Inhibition of cell growth of human Capan-2 cells at 25 uM measured after 72 hrs by MTT assay relative to control; type: functional
Outline: as §2

MCF7 [9] = test: Inhibition of cell growth of human MCF7 cells at 25 uM measured after 72 hrs by MTT assay relative to control; type: functional
Outline: as §2

MIA PaCa-2 [10] = test: Inhibition of cell growth of human MIA PaCa-2 cells at 25 uM measured after 72 hrs by MTT assay relative to control; type: functional
Outline: as §2

HT-29 [11] = test: Inhibition of cell growth of human HT-29 cells at 25 uM measured after 72 hrs by MTT assay relative to control; type: functional
Outline: as §2

BE(2)-C [12] = test: Inhibition of cell growth of human BE2C cells at 25 uM measured after 72 hrs by MTT assay relative to control; type: functional
Outline: as §2

ASPC1 = test: Inhibition of cell growth of human ASPC1 cells at 25 uM measured after 72 hrs by MTT assay relative to control; type: functional
Outline: as §2

A2780 [13] = test: Inhibition of cell growth of human A2780 cells at 25 uM measured after 72 hrs by MTT assay relative to control; type: functional
Outline: as §2

PANC-1 = test: Inhibition of cell growth of human PANC-1 cells at 25 uM measured after 72 hrs by MTT assay relative to control; type: functional
Outline: as §2

HPAC = test: Inhibition of cell growth of human HPAC cells at 25 uM measured after 72 hrs by MTT assay relative to control; type: functional
Outline: as §2

[14] = Inhibition of cell growth of human MCF-10A cells at 25 uM measured after 72 hrs by MTT assay relative to control; type: toxicity, cell-based
Outline: as §2

[15] = Inhibition of cell growth of human HPDE cells at 25 uM measured after 72 hrs by CCK8 assay relative to control; type: toxicity, cell-based
Outline: as §1

BXPC-3 [16] = test: Inhibition of cell growth of human BXPC-3 cells at 25 uM measured after 72 hrs by CCK8 assay relative to control; type: functional
Outline: as §1

SMILES	inhibition at 25 µM (A2780 [1])	inhibition at 25 µM (A-431)	inhibition at 25 µM [2]	inhibition at 25 µM (HT-29 [3])	inhibition at 25 µM (MIA PaCa-2 [4])	inhibition at 25 µM (MCF7 [5])	inhibition at 25 µM (U-87 MG)	inhibition at 25 µM (BE(2)-C [6])	inhibition at 25 µM (DU-145)	inhibition at 25 µM (NCI-H460)	inhibition at 72 h, 25 µM [7]	inhibition at 72 h, 25 µM [15]	inhibition at 25 µM (BXPC-3 [16])	further results
CC(=O)Nc1ccc(S(=O)(=O)N2CCN(CCCn3cc(-c4ccc(F)cc4)nn3)CC2)cc1	50%	28%	67%	22%	35%	27%	16%	38%	35%	18%	41%	–	–	–
Cc1ccc(-c2cn(CCCN3CCN(S(=O)(=O)c4ccccc4C(F)(F)F)CC3)nn2)cc1	–	–	–	–	–	–	–	–	–	–	–	–	–	inhibition at 25 µM (BXPC-3 [8]): 11%; inhibition at 25 µM (Capan-2): 42%; inhibition at 25 µM (MCF7 [9]): 79%; inhibition at 25 µM (MIA PaCa-2 [10]): 38%; inhibition at 25 µM (HT-29 [11]): 86%; inhibition at 25 µM (BE(2)-C [12]): 35%; inhibition at 25 µM (ASPC1): 57%; inhibition at 25 µM (A2780 [13]): 75%; inhibition at 25 µM (PANC-1): 48%; inhibition at 25 µM (HPAC): 41%; inhibition at 72 h, 25 µM [14]: 61%
CC(=O)Nc1ccc(S(=O)(=O)N2CCN(CCCn3cc(-c4ccc(C(F)(F)F)cc4)nn3)CC2)cc1	67%	31%	42%	59%	43%	42%	16%	41%	52%	30%	73%	–	–	–
CC(=O)Nc1ccc(S(=O)(=O)N2CCN(CCCn3cc(-c4ccc(Br)cc4)nn3)CC2)cc1	46%	16%	48%	58%	34%	28%	4%	39%	54%	19%	58%	–	–	–
COc1cccc(-c2cn(CCCN3CCN(S(=O)(=O)c4ccc(C(C)=O)cc4)CC3)nn2)c1	–	–	–	–	< 10%	–	–	–	–	–	–	30.1%	22.8%	–
CC(=O)Nc1ccc(S(=O)(=O)N2CCN(CCCn3cc(-c4ccccc4)nn3)CC2)cc1	47%	31%	59%	31%	30%	24%	10%	32%	34%	23%	44%	–	–	–
CC(=O)Nc1ccc(S(=O)(=O)N2CCN(CCCn3cc(-c4cccc(Cl)c4)nn3)CC2)cc1	49%	2%	33%	42%	32%	31%	1%	27%	24%	18%	43%	–	–	–
CC(=O)Nc1ccc(S(=O)(=O)N2CCN(CCCn3cc(-c4ccc(C)cc4)nn3)CC2)cc1	57%	40%	72%	46%	38%	42%	22%	36%	61%	34%	67%	–	–	–
CCc1ccc(-c2cn(CCCN3CCN(S(=O)(=O)c4ccccc4C(F)(F)F)CC3)nn2)cc1	–	–	–	–	–	–	–	–	–	–	–	–	–	inhibition at 25 µM (BXPC-3 [8]): 16%; inhibition at 25 µM (Capan-2): 25%; inhibition at 25 µM (MCF7 [9]): 82%; inhibition at 25 µM (MIA PaCa-2 [10]): 39%; inhibition at 25 µM (HT-29 [11]): 79%; inhibition at 25 µM (BE(2)-C [12]): 52%; inhibition at 25 µM (ASPC1): 59%; inhibition at 25 µM (A2780 [13]): 75%; inhibition at 25 µM (PANC-1): 48%; inhibition at 25 µM (HPAC): 67%; inhibition at 72 h, 25 µM [14]: 63%
COc1cccc(-c2cn(CCCN3CCN(S(=O)(=O)c4ccc(Cl)cc4)CC3)nn2)c1	–	–	–	–	< 10%	–	–	–	–	–	–	54.3%	22.9%	–
CC(=O)Nc1ccc(S(=O)(=O)N2CCN(CCCn3cc(-c4ccc([N+](=O)[O-])cc4)nn3)CC2)cc1	72%	33%	37%	50%	40%	47%	27%	42%	48%	40%	69%	–	–	–
CCc1ccc(-c2cn(CCCN3CCN(S(=O)(=O)c4ccc(NC(C)=O)cc4)CC3)nn2)cc1	59%	16%	29%	64%	38%	30%	< 0%	36%	42%	32%	67%	–	–	–
COc1cccc(-c2cn(CCCN3CCN(S(=O)(=O)c4ccc(F)cc4)CC3)nn2)c1	–	–	–	–	< 10%	–	–	–	–	–	–	40.8%	15.1%	–
COc1cccc(-c2cn(CCCN3CCN(S(=O)(=O)c4ccc(C(C)C)cc4)CC3)nn2)c1	–	–	–	–	11.4%	–	–	–	–	–	–	48.8%	< 10%	–
COc1cccc(-c2cn(CCCN3CCN(S(=O)(=O)c4ccc(C(C)(C)C)cc4)CC3)nn2)c1	–	–	–	–	< 10%	–	–	–	–	–	–	38.2%	< 10%	–
